Shown are actives, neighbours in structure and some others; about 3.2% of the full set was active somewhere.
JNK3 blocker: inhibitors of human JNK3 kinase | purified JNK3 kinase activity, HTS | inhibition, % at 8 µM | 0.61% of 60,000 active | AID 746; in the data active = inhibition above about 17%;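 also: 0% = DMSO and 100% = reference inhibitor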
Target sequence (P53779 whole entry, looked up): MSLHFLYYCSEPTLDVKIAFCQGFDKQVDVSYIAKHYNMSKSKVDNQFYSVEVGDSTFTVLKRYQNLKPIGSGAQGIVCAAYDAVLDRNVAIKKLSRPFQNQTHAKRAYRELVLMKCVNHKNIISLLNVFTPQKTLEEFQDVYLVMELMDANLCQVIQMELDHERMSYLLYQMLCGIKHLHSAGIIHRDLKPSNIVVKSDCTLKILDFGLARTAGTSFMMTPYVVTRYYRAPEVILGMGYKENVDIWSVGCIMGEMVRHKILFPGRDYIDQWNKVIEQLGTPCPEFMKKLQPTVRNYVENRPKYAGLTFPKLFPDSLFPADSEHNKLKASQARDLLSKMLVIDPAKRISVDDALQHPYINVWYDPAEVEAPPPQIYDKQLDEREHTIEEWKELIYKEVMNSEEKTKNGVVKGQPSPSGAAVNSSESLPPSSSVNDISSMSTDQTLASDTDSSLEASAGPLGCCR
SF-1 act: SF-1 (human) activation. 1.9% of 65,000 active. AID 522. CHO-K1 Gal4-SF-1 LBD luciferase reporter; % increase over DMSO SF-1-specific signal. activation, % at 10 µM;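 active = activation above the mean activation of all tested compounds plus 3 SD, cut at about 50% in these data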
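Assay system: CHO-K1 cells co-transfected with Gal4 DBD–human SF-1 LBD, 5xGal4 luciferase reporter; doses: 10 µM only; incubation: 20 h compound exposure at 37 °C after 1 h cell settling; signal: luciferase light emission; evaluation: percent activation versus DMSO; repeats: one test per compound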
RORa activator: activates the human nuclear receptor RORA; P35398; CHO-K1 Gal4-RORA LBD luciferase reporter, luminescence; percent increase over mock-subtracted basal signal; activation, % at 10 µM; 1.5% of 65,000 active;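 active = activation above the mean of all tested compounds plus 3 SD, cut at about 49% in these data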;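 also: 0% = DMSO-treated RORA cells and 100% = added signal equal to DMSO minus mock-transfected cells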
BAP1 block: human BAP1 deubiquitinase inhibition. recombinant BAP1, Ub-AMC hydrolysis fluorescence kinetic; hits give low values. AID 436. activity remaining (% of control), % at 20 µM. Q92560. 0.48% of 72,000 active;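 active = activity remaining at or below 50% of control, provided the compound also passes the data quality filters; inactive = the rest, including low values that fail the filters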;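 also: 100% = DMSO wells rate and 0% = substrate alone blank rate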
Ec RNAP inh: inhibitors of Escherichia coli RNA polymerase; AID 559; inhibition, %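 (tested at 10 µM)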; P0A8V2; 0.2% of 62,000 active; E. coli RNA polymerase, fluorescence transcription assay; in the data active = inhibition above about 20%;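 also: 0% = enzyme without compound and 100% = no enzyme blank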
The depositor's hits bear a star; · = no result shown.

SMILES | JNK3 blocker | SF-1 act | RORa activator | BAP1 block | Ec RNAP inh
CCC1CCCCN1c1nc2c(c(=O)n(C)c(=O)n2C)n1CCSc1nc2ccccc2o1 (stereo not drawn) | 7 | -2 | -24 | 100 | -1
Cc1ccc2c(c1)NC(=O)C(CC(=O)NCCN(CC(C)C)CC(C)C)O2 (stereo not drawn) | -4 | 19 | -8 | 96 | -9
Brc1cccc(-c2nc(-c3ccncc3)no2)c1 | -7 | 60* | 47 | 96 | ·
Cc1ccccc1Nc1nc(N)nc(COC(=O)c2cccn2C)n1 | -3 | 66* | 60* | 112 | -3
CCCCn1nnnc1SCC(=O)Nc1ccc(F)cc1 | 1 | -7 | -14 | 72 | 1
CC(=O)c1oc2ccccc2c1NC(=O)COC(=O)c1ccc(-n2nc(C)cc2C)cc1 | 6 | 0 | -6 | · | -8
O=C(NC1=NCCS1)c1ccncc1 | -3 | 4 | 25 | 129 | 1
O=C(NCCn1ccc2ccccc21)c1ccc(S(=O)(=O)N2CCCCC2)cc1 | -2 | 3 | -2 | 79 | 0
CCn1c(SCc2nc3ccccc3c(=O)[nH]2)nc2ccccc2c1=O | 10 | 16 | 5 | 90 | ·
O=S1(=O)C=C(Sc2nc3cc(Cl)ccc3o2)c2ccccc21 | 1 | -71 | -75 | 65 | 40*
Cc1c(-c2nc(N)nc(Nc3ccccc3)n2)oc2ccccc12 | 18* | 162* | 89* | · | 5
Cn1ccnc1SCc1cn2ccccc2n1 | 10 | 49 | 37 | 102 | -7
Cc1cc(NC(=O)c2ccc3c(c2)OCO3)no1 | 7 | 60* | 30 | 95 | 4
CCc1cc2c(=O)c(-c3ccc4c(c3)OCCO4)coc2cc1OC(=O)c1ccco1 | 7 | 66* | 29 | 105 | 4
COc1ccc(-c2nc(C#N)c(NCC3CCCO3)o2)cc1OC (stereo not drawn) | -14 | 19 | 53* | · | -2
CC(C)c1cc(C(=O)Nc2ccc3c(c2)OCO3)no1 | -5 | 29 | 20 | 81 | 8
COC(=O)c1ccc(NC(=O)Cc2ccccc2)cc1 | 0 | 71* | 39 | 129 | ·
CCOc1ccccc1NC(=O)COc1cccc(Cl)c1 | · | · | · | 52 | ·
CCCCc1c(O)n2c(nc3ccccc32)[nH]c1=O | 3 | -1 | -12 | 99 | 7
Cc1nc2c(C(=O)N3CCCCC3)cnn2c(C)c1Cc1ccccc1F | · | 42 | 76* | 72 | 7
N#CCSc1nnc(COc2cccc3ccccc23)n1-c1cccc(Cl)c1 | -5 | 5 | -6 | 80 | 8
COc1ccc(-c2cc(-c3ccccc3O)[nH]n2)cc1OC | 5 | 23 | -9 | 94 | ·
CCc1cc2cc3c(cc2nc1SCC(=O)N1CCN(C(=O)c2ccco2)CC1)OCO3 | 6 | -12 | -3 | 88 | 6
CCOc1ccc2c(=O)c(-c3ccc(F)cc3)c(C)oc2c1 | · | · | · | 150 | ·
CC(C)(O)c1cc(=O)sc2nc3ccccc3n12 | · | 53* | 71* | 89 | 4
SMILES | JNK3 blocker | SF-1 act | RORa activator | BAP1 block | Ec RNAP inh
CCCC(=O)Nc1cc(C)c(NC(=O)C23CC4CC(CC(C4)C2)C3)cn1 | 1 | -7 | -7 | 93 | 4
O=C(Nc1ccc2c(c1)OCO2)c1cnc2n(c1=O)CCS2 | -1 | 62* | 36 | 97 | 9
c1cncc(C2Nc3ccccc3-c3nc4ccccc4n32)c1 (stereo not drawn) | · | 38 | 58* | · | 3
CCOC(=O)c1ccc(NC(=O)CSc2nnc(Cc3cccs3)n2C)cc1 | -2 | 5 | 7 | 70 | 0
Nc1cc(C2CCCC2)nn1-c1ccccc1 | · | 49 | 62* | · | 1
C/C(N)=C(/C#N)C(=O)CSc1nnc(Nc2cccc(C)c2)s1 | -2 | 69* | 36 | 90 | 10
COCC(=O)Nc1nnc(C2CCCCC2)s1 | -6 | 34 | 52* | 73 | 0
N#Cc1nc(-c2ccc(OCc3ccccc3)cc2)oc1NCc1ccco1 | 3 | 1 | -2 | · | 2
CCNc1nc(SC(C)C(=O)OC)nc(N2CCOCC2)n1 (stereo not drawn) | · | 6 | -6 | · | 12
O=C(Nc1cnc2ccccc2c1)c1cccnc1 | 1 | 75* | 58* | 79 | 1
CC1CCc2nn(CC(=O)NCc3ccc(F)cc3)cc2C1 (stereo not drawn) | -8 | -30 | 10 | 100 | 6
Cc1cc2nc3c(c(=O)n2[nH]1)CCCC3 | · | 15 | -1 | · | -1
Cc1cccn2cc(-c3ccccc3)nc12 | 8 | 1 | 76* | 106 | 5
CCOC(=O)N1CCN(C(=O)CN(c2cccc(C)c2)S(=O)(=O)c2ccc(C)cc2)CC1 | -1 | -4 | -15 | 93 | 13
CCCc1cc(C(=O)NCc2ccccc2)no1 | 7 | 22 | 30 | 91 | 7
O=C(Nc1ccc(Oc2ccc(NC(=O)C3CCCO3)cc2)cc1)C1CCCO1 (stereo not drawn) | -6 | 9 | -3 | 91 | 5
Cc1ccc(Oc2ccc(NC(=O)c3ccco3)cc2)cc1 | 6 | 73* | 46 | 89 | 8
CCn1c(SCC(=O)Nc2ccc3c(c2)c2ccccc2n3CC)nnc1-c1cnccn1 | -6 | -6 | -13 | · | 9
Cc1cc(N)c(NC2=CC(=O)CC(C)(C)C2)cc1C | -7 | 9 | 70* | 97 | 6
CC1CN(CCC(=O)Nc2ccc3c(c2)CCC3)CC(C)O1 (stereo not drawn) | · | -6 | 10 | · | 4
CC(C)(C)n1nnnc1C(c1ccccc1F)N(Cc1ccco1)CC1CCCO1 (stereo not drawn) | -7 | -5 | -22 | 94 | 2
Cn1c(SCc2c(F)cccc2Cl)nnc1-c1cccs1 | 2 | 58* | 102* | 85 | -7
COc1nc(-c2ccccc2)ccc1-c1noc(-c2ccco2)n1 | 4 | 55* | 29 | · | 11
CCCCCC(=O)Nc1cccc(-c2nc3ncccc3o2)c1 | 1 | 10 | 38 | 112 | 7
CC1(C)Cc2c(sc3nc(SCC(=O)O)[nH]c(=O)c23)CO1 | 0 | -2 | -7 | 119 | -3
SMILES | JNK3 blocker | SF-1 act | RORa activator | BAP1 block | Ec RNAP inh
c1ccn2cc(CSc3nnc4ccccn34)nc2c1 | 9 | 58* | 57* | 128 | 1
CCOc1ccc(C(=O)Nc2cccc(C)n2)cc1 | 7 | -31 | -27 | 76 | -1
CCOC(=O)c1ccccc1NC1c2ccccc2C(=O)N1c1ccc(C)cn1 (stereo not drawn) | 6 | 62* | 22 | · | 7
CCOc1ccc(Br)cc1CC(=O)O | 2 | -6 | 10 | 112 | -2
N#CC1=C(N)SC(N)=C(C#N)C1c1ccnc2ccccc12 | -5 | 0 | -4 | 71 | 10
O=C(CCc1ccc(S(=O)(=O)N2CCOCC2)cc1)Nc1cc(Cl)ccc1N1CCOCC1 | 4 | 21 | -4 | 81 | -5
COc1ccc(OC)c(S(=O)(=O)Nc2ccccc2C(=O)O)c1 | 4 | 5 | -3 | 141 | 1
CCN1CCN(Cc2ccc(OCc3ccccc3)cc2)CC1 | 2 | 57* | 47 | 132 | 3
O=C(Nc1ccc2c(c1)OCCO2)c1cnc2n(c1=O)CCS2 | -1 | 91* | 88* | 87 | -10

High-throughput results from PubChem BioAssay.
